Assay results as given in ChEMBL document CHEMBL5154633 (J Med Chem, 2022).
Activity calls are given as the source filed them. The calls are words filed in the database; no cut-off is given here.

Columns and labels:
[1] = Half life in human plasma at 3 to 225 mg, iv administered as 2 hr infusion; assay type: ADME, organism-based; conditions: dose 3-225 mg
[2] = system: SARS-CoV-2; experiment: Antiviral activity against SARS-COV 2 infected in African green monkey Vero E6 cells assessed as inhibition of viral replication after 48 hrs by qRT-PCR analysis; assay type: functional, organism-based; conditions: Severe acute respiratory syndrome coronavirus 2, Vero C1008, 48 h
[3] = AUC in human plasma at 3 to 225 mg, iv administered as 2 hr infusion; assay type: ADME, organism-based; design: time 2 hrs, route iv; conditions: dose 3-225 mg
[4] = system: SARS-CoV-2; experiment: Antiviral activity against SARS-COV 2 infected in human Calu-3 cells assessed as inhibition of viral replication after 48 hrs by qRT-PCR analysis; assay type: functional, organism-based; conditions: Severe acute respiratory syndrome coronavirus 2, Calu-3, 48 h
[5] = system: SARS-CoV-2; experiment: Antiviral activity against SARS-COV 2 infected in human Caco-2 cells assessed as inhibition of viral replication after 48 hrs by qRT-PCR analysis; assay type: functional, organism-based; conditions: Severe acute respiratory syndrome coronavirus 2, Caco-2, 48 h
[6] = system: Calu-3; experiment: Cytotoxicity against human Calu-3 cells assessed as reduction in cell viability upto 50 uM measured for 48 hrs by CCK8 assay; assay type: toxicity, cell-based; conditions: calu-3, 48 h
Outline: (§1)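 Vero E6, Calu-3 or Caco-2 cells were seeded at 20 000/well. They were exposed to 0, 0.01, 0.1, 1, 5, 10 or 50 μM compound for 48 h, and viability was read by CCK-8.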

[7] = system: Murine hepatitis virus; experiment: Antiviral activity against MHV-A59 infected in BALB/c mouse assessed as reduction in viral titer in liver at 100 mg/kg, ip administered at 0.5 hrs post infection followed by 50 mg/kg administered daily measured upto 14 days by qRT-PCR analysis; assay type: functional; design: scale not given: the % may be the effect or the level left; conditions: time <= 14 day
Outline: (§2)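 Male BALB/c mice were infected intranasally with MHV-A59 and dosed 100 mg/kg IG or IP at 0.5 hpi, then 50 mg/kg daily. Three mice per group were killed at 3 dpi. Liver RNA was extracted and viral load quantified by qRT-PCR against PBS-treated infected controls.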

[8] = AUC(0 to t) in Sprague-Dawley rat at 30 mg/kg, ig measured over 48 hrs by HPLC/MS analysis; assay type: ADME, organism-based; design: dose 30 mg/kg, time 48 hrs, route ig; conditions: in vivo, po
[9] = Tmax in Sprague-Dawley rat at 30 mg/kg, ig measured over 48 hrs by HPLC/MS analysis; assay type: ADME, organism-based; conditions: in vivo, po
[10] = Cmax in Sprague-Dawley rat at 30 mg/kg, iv measured over 48 hrs by HPLC/MS analysis; assay type: ADME, organism-based; design: dose 30 mg/kg, time 48 hrs, route iv; conditions: in vivo
[11] = system: Caco-2; experiment: Cytotoxicity against human Caco-2 cells assessed as reduction in cell viability upto 50 uM measured for 48 hrs by CCK8 assay; assay type: toxicity, cell-based; conditions: caco-2, 48 h; outline: as §1
[12] = system: Murine hepatitis virus; experiment: Antiviral activity against MHV-A59 infected in BALB/c mouse assessed as reduction in viral titer in liver at 100 mg/kg, ig administered at 0.5 hrs post infection followed by 50 mg/kg administered daily measured upto 14 days by qRT-PCR analysis; assay type: functional; design: scale not given: the % may be the effect or the level left; conditions: time <= 14 day; outline: as §2
[13] = Oral bioavailability in Sprague-Dawley rat at 30 mg/kg measured over 48 hrs by HPLC/MS analysis; assay type: ADME, organism-based; conditions: in vivo
[14] = Toxicity in BALB/c mouse infected with MHV-A59 assessed as change in body weight at 100 mg/kg, ip administered at 0.5 hrs post infection followed by 50 mg/kg administered daily measured upto 14 days; assay type: organism-based; conditions: in vivo, 336 h, time < 14 day
Outline: (§3)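 MHV-A59-infected male BALB/c mice (3–4 weeks) were dosed 100 mg/kg IG or IP at 0.5 hpi, then 50 mg/kg daily for 4 d. Uninfected drug-treated and PBS-only groups served as controls. Body weight was recorded daily for 14 d, N = 8 per group.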

[15] = AUC(0 to t) in Sprague-Dawley rat at 30 mg/kg, iv measured over 48 hrs by HPLC/MS analysis; assay type: ADME, organism-based; design: dose 30 mg/kg, time 48 hrs, route iv; conditions: in vivo
[16] = Toxicity in BALB/c mouse infected with MHV-A59 assessed as change in body weight at 100 mg/kg, ig administered at 0.5 hrs post infection followed by 50 mg/kg administered daily measured upto 14 days; assay type: organism-based; conditions: in vivo, po, 336 h, time < 14 day; outline: as §3
[17] = Toxicity AAV-human ACE2 transduced BALB/c mouse infected with SARS-COV2 assessed as loss of body weight at 25 mg/kg/day, ip administered 1 day prior to viral infection and treated for 8 days; assay type: organism-based; conditions: in vivo, 192 h, time 8 day
[18] = system: Murine hepatitis virus; experiment: Antiviral activity against MHV-A59 infected in BALB/c mouse assessed as improvement in survival at 100 mg/kg, ip administered at 0.5 hrs post infection followed by 50 mg/kg administered daily measured upto 14 days; assay type: functional; conditions: time <= 14 day
Outline: (§4)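 Male SPF BALB/c mice, 3–4 weeks old, were inoculated intranasally with 30 μL MHV-A59 in PBS (TCID50 10^-7.125/100 μL). They received 100 mg/kg IG or IP at 0.5 hpi, then 50 mg/kg once daily for the next 4 d. Untreated infected controls received PBS. Survival was followed for 14 d, N = 8 per group.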

[19] = system: SARS-CoV-2; experiment: Antiviral activity against SARS-CoV-2 infected in AAV-human ACE2 transduced BALB/c mouse assessed as viral clearance in lungs at 25 mg/kg/day, ip administered 1 day prior to viral infection and measured after 2 days post infection by focus forming assay; assay type: functional, organism-based; conditions: Severe acute respiratory syndrome coronavirus 2, time 3.0 day
[20] = Tmax in Sprague-Dawley rat at 30 mg/kg, iv measured over 48 hrs by HPLC/MS analysis; assay type: ADME, organism-based; conditions: in vivo
[21] = system: Vero C1008; experiment: Cytotoxicity against African green monkey Vero cells assessed as reduction in cell viability upto 50 uM measured for 48 hrs by CCK8 assay; assay type: toxicity, cell-based; conditions: chlorocebus sabaeus, vero c1008, 48 h; outline: as §1
[22] = system: Murine hepatitis virus; experiment: Antiviral activity against MHV-A59 infected in BALB/c mouse assessed as improvement in survival at 100 mg/kg, ig administered at 0.5 hrs post infection followed by 50 mg/kg administered daily measured upto 14 days; assay type: functional; conditions: time <= 14 day; outline: as §4

CCC(CC)COC(=O)[C@H](C)N[P@](=O)(OC[C@H]1O[C@@](C#N)(c2ccc3c(N)ncnn23)[C@H](O)[C@@H]1O)Oc1ccccc1
half-life [1]: < 60 min
IC50 [2]: 1350 nM
AUC at 2 h [3]: 1590 ng·h/mL
IC50 [4]: 650 nM
IC50 [5]: 580 nM

N#C[C@@]1(c2ccc3c(N)ncnn23)O[C@H](CO)[C@@H](O)[C@H]1O [GS-441524]
Activity [6]: Non-Toxic
Activity [7]: 99.9%
AUC(0-t) at 48 h [8]: 28700 ng·h/mL
Tmax [9]: 56.4 min
Cmax [10]: 164 µg/mL
Activity [11]: Non-Toxic
Activity [12]: 99.9%
bioavailability [13]: 4.84%
Activity [14]: Toxic
IC50 [2]: 700 nM
AUC(0-t) at 48 h [15]: 592000 ng·h/mL
Activity [16]: Toxic
Activity [17]: Non-Toxic
Activity [18]: 100%
Activity [19]: Active
Tmax [20]: 6 min
Activity [21]: Non-Toxic
Activity [22]: 100%
AUC at 2 h [3]: 2230 ng·h/mL
IC50 [4]: 3210 nM
IC50 [5]: 3620 nM
